From PMC4340684 (Bioorganic & medicinal chemistry, 2015)

How the values were obtained:
[1] = target: T1, recombinant rat HSL (Rattus norvegicus, UniProt P15304); assay: HSL lipase assay; type: biochemical; details: for times more potent than the corresponding cis isomer: chain lengths of 12–18 carbon atoms
T1 sequence (P15304 1-768 isoform P15304-2): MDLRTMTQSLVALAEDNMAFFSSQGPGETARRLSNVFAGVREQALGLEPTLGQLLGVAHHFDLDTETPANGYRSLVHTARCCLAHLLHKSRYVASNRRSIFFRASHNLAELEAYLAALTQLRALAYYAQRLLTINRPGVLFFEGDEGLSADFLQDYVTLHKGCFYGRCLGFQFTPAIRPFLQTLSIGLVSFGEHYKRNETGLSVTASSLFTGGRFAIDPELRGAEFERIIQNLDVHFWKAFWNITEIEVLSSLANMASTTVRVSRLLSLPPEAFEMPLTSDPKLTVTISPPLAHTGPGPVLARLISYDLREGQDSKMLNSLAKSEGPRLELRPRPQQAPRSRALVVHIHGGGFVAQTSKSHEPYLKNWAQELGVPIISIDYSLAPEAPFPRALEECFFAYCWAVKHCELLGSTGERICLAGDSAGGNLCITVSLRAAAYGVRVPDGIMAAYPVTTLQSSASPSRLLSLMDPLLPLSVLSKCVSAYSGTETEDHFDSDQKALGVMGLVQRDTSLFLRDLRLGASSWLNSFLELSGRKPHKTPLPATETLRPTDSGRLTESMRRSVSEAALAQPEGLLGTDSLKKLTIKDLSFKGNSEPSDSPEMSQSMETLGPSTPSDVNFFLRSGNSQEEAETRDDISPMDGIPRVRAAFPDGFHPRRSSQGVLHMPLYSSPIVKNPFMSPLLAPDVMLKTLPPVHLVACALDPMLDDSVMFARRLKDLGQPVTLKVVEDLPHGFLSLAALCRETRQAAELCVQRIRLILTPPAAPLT

[2] = target: T1, recombinant rat HSL; assay: Determination of rate constants for binding and inactivation of HSL; type: biochemical; details: fit to Eqn 2; no preincubation, 37 °C
How it was run: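 Baculovirus/Sf9-expressed rat HSL, Ni-NTA purified. Inhibitor in PC/PI (3:1) liposomes with 500 μM triolein plus 3H-triolein; pH 7.4 buffer, 0.2% BSA. Enzyme added directly at 37 °C; samples every 3–5 min for 30 min, 3H-oleate extracted, scintillation counted. Activity–time data at several inhibitor concentrations fit to Eqn 1 (kobs, k−2); normalized activity fit to Eqn 2 (KI, k2).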

| Compound | times more potent than the corresponding cis isomer [1] | further results |
| --- | --- | --- |
| CCCCCCCCCCCCCCCCO[P@]1(=O)CC[C@@H]2COC(=O)C2=C(C)O1 (racemic) [Cyclipostin P Phosphonate 6a, (±)-(3R(S),5aR(S))-3-(hexadecyloxy)-1-methyl-4,5,5a,6-tetrahydrofuro[3,4-e][1,2]oxaphosphepin-8(3H)-one 3-oxide] | – | fold less potent than the other bicyclic phosphonate analogs ([1]; vs about 400 nM): about 10 fold |
| CCCCCCCCCCCC[C@H]1CC[P@@](=O)(OC)OC(C)=C1C(=O)OC [10b] | 2–6 times | – |
| CCCCCCCCCCCCCCCC[C@H]1CC[P@@](=O)(OC)OC(C)=C1C(=O)OC [11b] | 2–6 times | – |
| CCCCCCCCCCCCCCCCCC[C@H]1CC[P@@](=O)(OC)OC(C)=C1C(=O)OC [12b] | 2–6 times | – |
| CCCCCCCCCCCCCCCCO[P@]1(=O)OC[C@@H]2COC(=O)C2=C(C)O1 [Cyclipostin P 4a] | – | k2 (forward rate constant for inactivation) [2]: 0.2 min⁻¹ |
| CCCCCCCCCCCCCCCCO[P@]1(=O)OC[C@H]2COC(=O)C2=C(C)O1 [Cyclipostin P 4b] | – | fold weaker IC50 of the less potent diastereomer vs the more potent diastereomer [1]: 16 fold |
